# In ChEMBL document CHEMBL1137336, “Structure-function correlation of chloroquine and analogues as transgene expression enhancers in nonviral gene delivery” (J Med Chem, 2006):
# Activity calls are given as the source filed them. The calls are words filed in the database; no cut-off is given here.
# Assays:
# Nucleic Acid [1] = experiment: Transcription of plasmid pGL3-CV upto 2.5 mM relative to control; format: nucleic-acid assay
# HepG2 [2] = experiment: Transfection of CDP/plasmid pGL3-CV in HepG2 cells at 150 uM after 48 hrs by luciferase assay; format: functional, Homo sapiens
# In short: (§1)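 Cells plated at 5 × 10⁴/well 24 h ahead and rinsed with PBS. CDP/pGL3-CV polyplexes (1 µg DNA, charge ratio 5 +/-) applied in Opti-MEM with compound for 4 h at 37 °C, 5% CO₂, then medium replaced. After another 44 h, lysates assayed for luciferase in duplicate, expressed as RLU/mg protein. Viability taken as total lysate protein by modified Lowry (DC) assay, normalized to cells transfected with naked DNA.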
# HepG2 [3] = experiment: Viability of human HepG2 cells at 150 uM; format: functional; in short: as §1
# HepG2 [4] = experiment: Transfection of CDP/plasmid pGL3-CV in HepG2 cells at 200 uM after 48 hrs by luciferase assay; format: functional, Homo sapiens; in short: as §1
# HepG2 [5] = experiment: Viability of human HepG2 cells at 200 uM; format: functional; in short: as §1
# HepG2 [6] = experiment: Transfection of CDP/plasmid pGL3-CV in HepG2 cells at 20 uM after 48 hrs by luciferase assay; format: functional, Homo sapiens; in short: as §1
# HepG2 [7] = experiment: Viability of human HepG2 cells at 20 uM; format: functional; in short: as §1
# HepG2 [8] = experiment: Transfection of CDP/plasmid pGL3-CV in HepG2 cells at 100 uM after 48 hrs by luciferase assay; format: functional, Homo sapiens; in short: as §1
# HepG2 [9] = experiment: Viability of human HepG2 cells at 100 uM; format: functional; in short: as §1
# HeLa [10] = experiment: Transfection of CDP/plasmid pGL3-CV in HeLa cells at 200 uM after 48 hrs by luciferase assay; format: functional, Homo sapiens; in short: as §1
# HepG2 [11] = experiment: Uptake of CDP/plasmid pGL3-CV polyplexes in HepG2 cells after 2 hrs; format: ADME, cell-based; conditions: human, hepg2, 2 h
# HeLa [12] = experiment: Viability of human HeLa cells at 200 uM; format: functional; in short: as §1
# HepG2 [13] = experiment: Uptake of CDP/plasmid pGL3-CV polyplexes in HepG2 cells after 30 mins; format: ADME, cell-based; conditions: human, hepg2, 0.5 h
# Nucleic Acid [14] = experiment: Displacement of plasmid pGL3-CV from CDP/plasmid pGL3-CV polyplexes at 500 uM; format: nucleic-acid assay
# In short: (§2)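 pGL3-CV (2 µg, 0.6 pmol) complexed with CDP (24 µg, 4 nmol), diluted in PBS and held 30 min at 25 °C. Mixed with compound for a further 30 min at 25 °C, then passed through a 100 nm membrane presoaked with matching compound concentration. Free DNA in filtrate measured by DAPI fluorescence (ex 350/em 465 nm). % released = (If−I0)/(It−I0)×100.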
# Nucleic Acid [15] = experiment: Exclusion of picogreen dye from plasmid pGL3-CV at 1 mM; format: nucleic-acid assay
# In short: (§3)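 CDP/pGL3-CV polyplexes diluted 2.5× in water, then mixed 1:1 with compound at twice the final concentration. Incubated 5 min at room temperature, then combined with an equal volume of PicoGreen diluted 200× in 10 mM HEPES. Fluorescence read at ex 488/em 535 nm; exclusion taken as loss of dye fluorescence.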
# HepG2 [16] = experiment: Uptake in human HepG2 cells after 4 hrs in presence of CDP/plasmid pGL3-CV polyplexes; format: ADME, cell-based; conditions: hepg2, 4 h
# In short: (§4)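 HepG2 cells (2 × 10⁶) incubated at 37 °C in Opti-MEM (pH 7.4) with 100 µM compound, with or without CDP/pDNA (20 nmol/3 pmol). At set times, washed with cold PBS with and then without compound, lysed, and diluted in 0.1 N NaOH. Fluorescence read at ex 360/em 465 nm, converted by standard curve, and cellular concentration calculated assuming a cell volume of 3 × 10⁻⁶ µL.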
# Nucleic Acid [17] = experiment: Exclusion of picogreen dye from plasmid pGL3-CV at 0.5 mM; format: nucleic-acid assay; in short: as §3
# Nucleic Acid [18] = experiment: Displacement of plasmid pGL3-CV from CDP/plasmid pGL3-CV polyplexes at 20 mM; format: nucleic-acid assay; in short: as §2
# HepG2 [19] = experiment: Uptake in human HepG2 cells at 100 uM after 4 hrs; format: ADME, cell-based; conditions: hepg2, 4 h; in short: as §4
# Nucleic Acid [20] = experiment: Binding affinity to plasmid pGL3-CV assessed as retardation of movement in gel at 1 mM; format: nucleic-acid assay
# In short: (§5)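 pGL3-CV plasmid mixed with compound across 0.1-10 mM, each solution held ~10 min, then loading buffer and Borax buffer (0.025 M, pH 8.4) added. Run on 0.5% agarose gel containing ethidium bromide in TAE (40 mM Tris-acetate, 1 mM EDTA). Mobility compared with untreated plasmid.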
# Nucleic Acid [21] = experiment: Binding affinity to plasmid pGL3-CV assessed as retardation of movement in gel at 100 uM; format: nucleic-acid assay; in short: as §5
# Nucleic Acid [22] = experiment: Binding affinity to plasmid pGL3-CV assessed as retardation of movement in gel at 10 mM; format: nucleic-acid assay; in short: as §5
# Nucleic Acid [23] = experiment: Exclusion of picogreen dye from plasmid pGL3-CV at 4 mM; format: nucleic-acid assay; in short: as §3
# HepG2 [24] = experiment: Uptake in human HepG2 cells at 100 uM after 30 mins; format: ADME, cell-based; conditions: hepg2, 0.5 h; in short: as §4
# Nucleic Acid [25] = experiment: Displacement of plasmid pGL3-CV from CDP/plasmid pGL3-CV polyplexes at 2.5 mM; format: nucleic-acid assay; in short: as §2
# Nucleic Acid [26] = experiment: Displacement of plasmid pGL3-CV from CDP/plasmid pGL3-CV polyplexes at 5 to 20 mM; format: nucleic-acid assay; in short: as §2
Structure (SMILES),Activity (Nucleic Acid [1]),Activity (HepG2 [2]),Activity (HepG2 [3]),Activity (HepG2 [4]),Activity (HepG2 [5]),Activity (HeLa [10]),Activity (HeLa [12]),also measured
CCN(CC)CCCC(C)Nc1c2ccc(Cl)cc2nc2ccc(OC)cc12 (configuration not stated) [QUINACRINE],,,,,,,,Activity (HepG2 [6]): 25000000 RLU/mg; Activity (HepG2 [7]): 57%
NCCCN1CCN(CCCNc2ccnc3cc(Cl)ccc23)CC1,75%,,,,,,,Activity (HepG2 [8]): 20000000 RLU/mg; Activity (HepG2 [9]): 74%
CCN(CC)CCCC(C)Nc1ccncc1 (configuration not stated),,,,6400000 RLU/mg,85%,82000 RLU/mg,101%,Activity (HepG2 [11]): 76.2%; Activity (HepG2 [13]): 12.8%
CCN(CC)CCCC(C)Nc1ccnc2cc(C(F)(F)F)ccc12 (configuration not stated),75%,,,170000000 RLU/mg,61%,6700000 RLU/mg,83%,Activity (Nucleic Acid [14]): 40%; Activity (Nucleic Acid [22]): Active; Activity (Nucleic Acid [23]): 100%; Activity (Nucleic Acid [15]): 30%; Drug uptake (HepG2 [16]): 13 mM; Activity (Nucleic Acid [17]): 30%; Activity (Nucleic Acid [18]): 70%; Drug uptake (HepG2 [24]): 11 mM
CCN(CC)CCCC(C)Nc1ccnc2ccccc12 (configuration not stated),75%,,,2700000 RLU/mg,100%,,,Activity (Nucleic Acid [25]): < 3%; Drug uptake (HepG2 [16]): 2 mM; Activity (HepG2 [11]): 75.5%; Activity (Nucleic Acid [26]): 10%; Activity (HepG2 [13]): 18.8%

# More lines, main results first:
Activity (Nucleic Acid [1]),Structure (SMILES),Activity (HepG2 [2]),Activity (HepG2 [3]),Activity (HepG2 [4]),Activity (HepG2 [5]),Activity (HeLa [10]),Activity (HeLa [12]),also measured
75%,CC(Nc1ccnc2cc(Cl)ccc12)C(=O)O (configuration not stated),4300000 RLU/mg,84%,,,,,
75%,CC(C)CCCC(C)Nc1ccnc2cc(Cl)ccc12 (configuration not stated),4700000 RLU/mg,89%,,,,,
75%,CC(C)NCCNCCNc1ccnc2cc(Cl)ccc12,,,22000000 RLU/mg,74%,,,
75%,CN(C)CCNc1ccnc2cc(Cl)ccc12,25000000 RLU/mg,64%,,,,,
75%,CCN(CC)CCCC(C)Nc1ccnc2cc(Cl)ccc12 (configuration not stated) [CHLOROQUINE],,,16000000 RLU/mg,60%,4300000 RLU/mg,82%,Activity (Nucleic Acid [14]): 10%; Activity (Nucleic Acid [15]): 23%; Drug uptake (HepG2 [16]): 13 mM; Activity (Nucleic Acid [17]): 23%; Activity (HepG2 [11]): 67.7%; Activity (Nucleic Acid [18]): 50%; Drug uptake (HepG2 [19]): 12 mM; Activity (Nucleic Acid [20]): inactive; Activity (Nucleic Acid [21]): inactive; Activity (HepG2 [13]): 11.9%
75%,CCN(CC)CCOc1ccnc2cc(Cl)ccc12,,,,,230000 RLU/mg,92%,Activity (Nucleic Acid [15]): 17%; Activity (Nucleic Acid [17]): 17%
75%,NCCN(CCN)CCNc1ccnc2cc(Cl)ccc12,25000000 RLU/mg,83%,,,,,
